Bioassay records: PubChem, SRMLSC
HUVEC inhibit = inhibitors of HUVEC proliferation, primary screen, cell-based, 384-well; CellTiter-Glo luminescence, 72 h; active compounds read low; viability, % at 10 µM (by protocol); 1.1% of 86,000 active;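 active = viability at or below 30%; inactive = viability above 30%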
bCat KO growth = primary screen for growth suppressors in beta-catenin knockout HCT116 cells (colon tumor, human). viability, % at 10 µM. HCT116 beta-catenin knockout viability, CellTiter-Glo, 60 h; active compounds read low. 1.5% of 140,000 active. AID 818, 2007;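 active = viability at or under a set limit, the compound median less 4 SD, cut at about 6% in these data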
H69AR inhibit = proliferation blockers of H69AR lung cancer cells, primary screen, cell-based, human, 86K library; viability, % at 10 µM; 6% of 85,000 active; H69AR lung tumor viability, ATP luminescence, 72 h; active compounds read low; AID 598, 2007;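 active = viability at or below 40%; inactive = viability above 40%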;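 note: multidrug resistant small cell line overexpressing MRP-1 efflux transporter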
HCT116 PTEN-null = growth suppression of PTEN-null HCT116, primary screen, cell-based, CellTiter-Glo; AID 827, 2007; viability, % at 10 µM; 1.2% of 140,000 active; HCT116 PTEN-null viability, 60 h; active compounds read low;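 active = viability at or below a set limit, 4 SD under the median of all tested compounds, cut at about 3.7% in these data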;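 note: PTEN knockout HCT116 line with beta catenin targeted HCT116 as companion control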
Lung fibro prol = antiproliferative effect on LL 47 fibroblasts – human, LL 47 cells, CellTiter-Glo luminescence, primary screen. 1.1% of 85,000 active. viability, % at 10 µM. AID 719, 2007. LL 47 human lung fibroblast viability, ATP luminescence; active compounds read low;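 active = viability at or below 50% in the single dose screen; inactive = viability above 50%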;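 note: compound exposure lasted 72 h before the ATP readout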
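Assay system: human lung fibroblast line LL 47, low passage. Input: 1,150 fibroblasts seeded per well. Times: overnight cell rest, 72 h compound treatment at 37 °C. Evaluation: % viability of median cell-only signal. Technique: luminescent ATP detection, CellTiter-Glo. Control set: cell-only wells, no compound.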
Hits are given with their value; 0 = inactive; - = no result given. Shown is part of a subset that was picked to be rich in hits.

SMILES	HUVEC inhibit	bCat KO growth	H69AR inhibit	HCT116 PTEN-null	Lung fibro prol
Cc1nc2ccsc2c(=O)n1-c1ccc(Cl)cc1	-	0	-	0	-
O=C(c1ccc(Cl)c(S(=O)(=O)NCc2ccco2)c1)N1CCN(c2ccccc2F)CC1	0	0	21	0	0
Cc1ccc(-n2nc3cc(C)c(NC(=S)NC(=O)/C=C/c4ccco4)cc3n2)cc1	-	5.5	-	0	-
O=C(c1ccc(Cl)c(S(=O)(=O)Nc2ccc(F)cc2)c1)N1CCN(c2ccccn2)CC1	0	0	36	0	0
COc1cc(C2c3c(oc4ccc(C)cc4c3=O)C(=O)N2c2cc(C)ccn2)cc(OC)c1OC (configuration not stated)	0	-	32	-	0
COc1cccc(-c2nc(N3CCCCC3C)c3ccccc3n2)c1O (configuration not stated)	0	0	38	0	0
COc1cccc(C2=NC(C)(C)NC(c3ccccc3O)C2)c1 (configuration not stated)	0	0	1.1	0	0
Cc1cc(C(=O)Nc2sc3c(c2C#N)CCC(C)C3)cs1 (configuration not stated)	0	0	19	0	0
CCc1ccc2[nH]c(=O)c(CN(Cc3nnnn3C3CCCC3)C3CCCCC3)cc2c1	0	1.8	12	1.6	-
O=C(Nc1ccc(Cl)cc1)NC1CCCCC1	0	0	0	0	0
CC12CCC(C(=O)N(NC(=O)c3cc(Cl)ccc3O)C1=O)C2(C)C (configuration not stated)	-	0	-	0	-
Cc1nc([N+](=O)[O-])c(Br)n1CC(=O)c1ccc(Cl)cc1	0	0	1.2	0	0
COc1ccc(-c2nc(C(N)=O)c3[nH]c(=O)n(-c4ccccc4OC)c3n2)c(OC)c1	0	0	31	0	0
COc1ccc(C2=CC(c3sccc3C)n3nnnc3N2)cc1 (configuration not stated)	0	0	0	0	0
COc1cccc(/C=C/C(=O)c2ccc[nH]2)c1	0	0	19	0	0
CCN(CC)c1ccc(-c2nn3c(-c4n[nH]c5c4CCC5)nnc3s2)cc1	0	0	22	0	45
COc1cc(C2=NOC(C(=O)NCc3cccs3)C2)cc(OC)c1OC (configuration not stated)	0	0	24	0	0
Cc1csc(NC(=O)c2nn(C)c(C)c2[N+](=O)[O-])n1	-	0	-	0	-
CCOc1ccc2nc(NC(=O)Nc3ccccc3)sc2c1	0	0	0	0	0
Cn1c(=O)c2ncn(CC(=O)Nc3ccc4oc(-c5cccc6ccccc56)nc4c3)c2n(C)c1=O	27	-	0	-	0
Cc1ccc(O)c(-c2cc(C(F)(F)C(F)F)[nH]n2)c1	0	0	0	0	0
CCn1cc(C(=O)O)c(=O)c2cc(F)c(N3CCN(S(=O)(=O)c4ccc(NC(=O)OC)cc4)CC3)cc21	-	0	-	0	-
CN1/C(=C\C(=O)CSc2nnc(NCc3ccccc3)s2)C(C)(C)c2ccccc21	-	0	-	0	-
CCc1cccc(CC)c1NC(=O)CO/N=C(\C)c1cccs1	-	0	-	0	-
O=C1CC(C(=O)Nc2ccc(Cl)cc2[N+](=O)[O-])C2(CCCCC2)O1 (configuration not stated)	-	0	-	0	-
SMILES	HUVEC inhibit	bCat KO growth	H69AR inhibit	HCT116 PTEN-null	Lung fibro prol
CCn1c(SCC(=O)Nc2ccccc2OC)nc2ccccc2c1=O	0	0	0	0	0
CCOC(=O)C(C(=O)Nc1ccccc1C)C1CCCCC1 (configuration not stated)	0	0	0	0	0
Oc1ccc2ccccc2c1C1Nc2cccc3cccc(c23)N1	0	0	0	0	0
Oc1ccc(Cl)cc1-c1cc(-c2ccccc2Cl)[nH]n1	0	0	31	0	0
C/C(=N\NC(=O)C(c1ccccc1)c1ccccc1)c1ccccn1	-	4.3	-	0	-
O=C1[C@@H]2[C@@H]3C[C@@H]([C@H]4ON=C(c5ccc(Cl)cc5)[C@@H]34)[C@@H]2C(=O)N1C1CCCCC1	-	0	-	0	-
Nc1ccc(S(=O)(=O)N2CCCc3ccccc32)cc1	0	0	0	0	0
N#Cc1c(NC(=O)c2ccccc2)sc2c1CCC2	0	0	21	0	0
Cc1ccc(O)c(-c2cc(-c3ccccc3C)[nH]n2)c1	0	0	0.5	0	0
COCCCn1cc(C(=O)c2cc(OC)ccc2OCC(=O)Nc2cc(C)on2)cc(C#N)c1=O	-	0	-	0	-
COc1ccc(OC)c(N(CC(=O)Nc2cccnc2)S(=O)(=O)c2ccc(C)cc2)c1	0	0	18	0	0
Nc1nc(Cl)cc(N2CCC(c3cc(-c4ccc(Cl)cc4Cl)n[nH]3)CC2)n1	-	3.2	-	0	-
CC[n+]1c(/C=C/C=C/N(C(C)=O)c2ccccc2)sc2cc(OC)ccc21	-	6.0	-	0	-
O=S(=O)(c1ccc(Cl)cc1)N1CCC(n2cnc3cc(C(F)(F)F)ccc32)CC1	0	-	34.8	-	0
O=C(N/N=C\c1cc(Br)cs1)C1COc2ccccc2O1 (configuration not stated)	0	0	27	0	0
CCOc1ccccc1NS(=O)(=O)c1ccc2c(c1)n(C)c(=O)c(=O)n2C	-	0	-	0	-
O=c1cc(C(Cl)(Cl)Cl)oc2c1ccc1ccccc12	-	2.5	-	2.6	-
CN1CCN(C(=O)C2CC(c3c(F)cccc3Cl)=NO2)CC1 (configuration not stated)	0	0	0	0	0
CN1CC=C2C(C#N)=C(N)C(C#N)(C#N)C(c3ccsc3)C2C1 (configuration not stated)	0	0	0	0	0
Nc1nc(-c2ccco2)c(-c2ccco2)s1	0	0	0	0	-
Cc1ccc(NC(=O)C2c3ccccc3Oc3ccccc32)c(C)c1	-	0	-	0	-
Oc1ccc(/C=N/Nc2nccnc2Cl)c(O)c1	-	4.5	-	0	-
COc1ccc2c(c1)CCc1c(C(=O)NCCCn3ccnc3)noc1-2	0	0	1.5	0	0
CN(CC(=O)Nc1ccc(C(N)=O)cc1)CC(=O)Nc1ccccc1Cl	-	0	-	0	-
Cc1ccc(-c2nn(-c3ccccc3)cc2/C=N/NC(=O)c2ccc(Br)o2)cc1	-	4.2	-	0	-
SMILES	HUVEC inhibit	bCat KO growth	H69AR inhibit	HCT116 PTEN-null	Lung fibro prol
Oc1ccccc1/C=N/Nc1nccnc1Cl	0	0	0	0	32
CC1CCCCN1CCNC(=O)c1cc2c(=O)n(C)c3ccccc3c2n1C (configuration not stated)	0	0	0	0	0
CCOC(=O)NC1(NCC(C)C)Oc2ccccc2O1	-	0	-	0	-
CCC(Sc1nc2n[nH]c(C)c2c(=N)n1-c1ccc(C)c(Cl)c1)C(=O)N1CCOCC1 (configuration not stated)	0	0	26	0	0
CCOC(=O)N1CCC(Nc2cc(C)nc3c(-c4ccccc4OC)c(C)nn23)CC1	0	0	37.1	0	0
COc1ccc(NC(=O)CCCc2c[nH]c3ccccc23)cc1OC	-	0	-	0	-
CCOC(=O)C1=C(C)NC(C)=C(C(=O)OC)C1c1cccc([N+](=O)[O-])c1 (configuration not stated)	0	0	0	0	0
O=S(=O)(c1ccc(Br)cc1)N1CCN(c2ccc3nnc(-c4ccccc4)n3n2)CC1	0	0	30	0	0
